Key:
[1] = system: Mycobacterium tuberculosis; experiment: Antimycobacterial activity against Mycobacterium bovis BCG at 25 uM after 10 days by broth dilution method relative to control; assay type: functional, variant bovis BCG
[2] = system: Mycobacterium tuberculosis; experiment: Antimycobacterial activity against Mycobacterium bovis BCG after 10 days by broth dilution method; assay type: functional; details: variant bovis BCG, 240 h
How it was run: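 Broth microdilution. Mid-log cultures (OD600 0.4–0.6) were diluted and added to 2-fold serial compound dilutions in DMSO, giving a final 5 × 10^5 CFU/mL in 7H9-albumin-dextrose-catalase-glycerol-Tween 80. Plates were sealed and incubated at 37 °C for 10 days with shaking at 80 rpm. OD600 was read; MIC50 and MIC90 are the lowest concentrations giving 50% and 90% growth inhibition. Rifampicin and DMSO served as controls. Means of 3 independent experiments.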

[3] = system: Mycobacterium tuberculosis; experiment: Ratio of MIC90 for Mycobacterium bovis BCG over-expressing DHFR to MIC90 for Mycobacterium bovis BCG; assay type: functional, variant bovis BCG

| Compound | Activity [1] [%] | MIC50 [2] [µM] | MIC90 [2] [µM] | Ratio [3] |
| --- | --- | --- | --- | --- |
| Cl.NC1=NC2(CCCCC2)N(c2ccc(OCc3cn(CCCc4ccccc4)nn3)cc2)C(N)=N1 | 67.8 | 20.7 | > 100 |  |
| Cl.NC1=NC2(CCCCC2)N(Cc2cn(CCCc3ccccc3)nn2)C(N)=N1 | 5.4 |  |  |  |
| Cl.NC1=NC2(CCCCC2)N(c2ccc(OCc3cn(CCCCOc4ccc5ccc(=O)oc5c4)nn3)cc2)C(N)=N1 | 92.1 | 0.01 to 0.02 | 0.1 | 25 - 30 |
| Cl.NC1=NC2(CCCCC2)N(Cc2cn(CCCOc3ccc4ccc(=O)oc4c3)nn2)C(N)=N1 | 7.8 |  |  |  |
| Cl.NC1=NC2(CCCCC2)N(c2ccc(OCc3cn(CCOc4ccc5ccc(=O)oc5c4)nn3)cc2)C(N)=N1 | 84.8 | 0.2 | 1.56 |  |
| Cl.NC1=NC2(CCCCC2)N(Cc2cn(CCc3ccccc3)nn2)C(N)=N1 | 4.7 |  |  |  |
| Cl.NC1=NC2(CCCCC2)N(Cc2cn(CC(=O)c3ccccc3)nn2)C(N)=N1 | 3.4 |  |  |  |
| Cl.NC1=NC2(CCCCC2)N(Cc2cn(CCOc3ccc4ccc(=O)oc4c3)nn2)C(N)=N1 | 5.8 |  |  |  |
| Cl.NC1=NC2(CCCCC2)N(c2ccc(OCc3cn(CCc4ccccc4)nn3)cc2)C(N)=N1 | 25.6 |  |  |  |
| Cl.NC1=NC2(CCCCC2)N(c2ccc(OCc3cn(CC(=O)c4ccccc4)nn3)cc2)C(N)=N1 | 12.8 |  |  |  |
| Cl.NC1=NC2(CCCCC2)N(Cc2cn(CCCCCOc3ccc4oc(=O)ccc4c3)nn2)C(N)=N1 | 6.7 |  |  |  |
| Cl.NC1=NC2(CCCCC2)N(c2ccc(OCc3cn(CCCOc4ccc5ccc(=O)oc5c4)nn3)cc2)C(N)=N1 | 88.4 | 0.02 | 0.2 | 25 - 30 |
| Cl.NC1=NC2(CCCCC2)N(c2ccc(OCc3cn(Cc4ccccc4)nn3)cc2)C(N)=N1 | 61.7 | 19.2 | > 100 |  |
| Cl.NC1=NC2(CCCCC2)N(Cc2cn(Cc3ccccc3)nn2)C(N)=N1 | 4.5 |  |  |  |
| Nc1ccc(C(=O)O)c(O)c1 [AMINOSALICYLIC ACID] |  |  |  | 16 |

From ChEMBL document CHEMBL4145451, “1,3,5-triazaspiro[5.5]undeca-2,4-dienes as selective Mycobacterium tuberculosis dihydrofolate reductase inhibitors with potent whole cell activity” (Eur J Med Chem, 2018)
